Data reported in ChEMBL document CHEMBL3856184, “Tyrosol and hydroxytyrosol derivatives as antitrypanosomal and antileishmanial agents” (Eur J Med Chem, 2016).

Assays:
[1] = Selectivity index, ratio of IC50 for human MRC5 cells to IC50 for bloodstream form of Trypanosoma brucei brucei S16; assay type: toxicity, cell-based; details: read-out: Ratio IC50
Leishmania donovani [2] = assay: Antileishmanial activity against Leishmania donovani MHOM/ET/67/HU3 axenic amastigotes at 20 uM after 72 hrs by resazurin-based assay relative to control; assay type: functional; details: MHOM/ET/67/HU3, 72 h
Method in brief: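 Axenic amastigotes grown in Schneider medium with 20% hiFBS, pH 5.4, 37 °C, 5% CO₂. 10⁶ parasites/ml exposed to a single 20 μM concentration for 72 h at 37 °C. Viability read by resazurin assay, reported as percent inhibition.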

[3] = test system: Trypanosoma brucei brucei; assay: Antitrypanosomal activity against bloodstream form of Trypanosoma brucei brucei S16 assessed as inhibition of proliferation measured after 72 hrs by alamarBlue assay; assay type: functional; details: S16, 72 h
Method in brief: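 Bloodstream forms cultured in HMI-9 with 10% hiFBS at 37 °C, 5% CO₂. Seeded at 1 × 10⁴ per mL with increasing compound concentrations for 72 h under the same conditions. Proliferation read by alamarBlue fluorescence, excitation 550 nm and emission 590 nm.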

[4] = Cytotoxicity against human MRC5 cells assessed as inhibition of cell proliferation measured after 72 hrs by MTT assay; assay type: toxicity, cell-based
Method in brief: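 SV-40 transformed fetal lung fibroblasts kept in DMEM with 10% hiFBS and penicillin/streptomycin at 37 °C, 5% CO₂. Cells trypsinized, seeded at 4 x 10⁴ cell/ml and exposed to increasing concentrations for 72 h at 37 °C. Viability read by colorimetric MTT. EC₅₀ taken as the concentration reducing growth by 50% versus untreated cells.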

[5] = test system: Trypanosoma brucei brucei; assay: Potency index, ratio of IC50 for hydroxytyrosol to IC50 for test compound against bloodstream form of Trypanosoma brucei brucei S16; assay type: functional
Leishmania donovani [6] = assay: Antileishmanial activity against Leishmania donovani MHOM/ET/67/HU3 intracellular amastigotes infected in human THP1 cells after 72 hrs by luciferase coupled luminescence assay; assay type: functional, cell-based; details: MHOM/ET/67/HU3, THP-1, 72 h
Method in brief: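 Luciferase-expressing parasite line. THP-1 cells differentiated with 20 ng/mL PMA for 48 h, then 24 h in fresh medium, seeded at 3x10⁴ macrophages/well and infected with late-stage promastigotes at a macrophage:parasite ratio of 1:10. Infected cultures exposed to a range of concentrations in RPMI 1640 with 10% hiFBS at 37 °C, 5% CO₂ for 72 h, then lysed. Luminescence read as intracellular parasite growth.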

[7] = test system: Trypanosoma brucei brucei; assay: Potency index, ratio of IC50 for tyrosol to IC50 for test compound against bloodstream form of Trypanosoma brucei brucei S16; assay type: functional
[8] = Selectivity index, ratio of IC50 for human MRC5 cells to IC50 for intracellular amastigotes of Leishmania donovani MHOM/ET/67/HU3 infected in human THP1 cells; assay type: toxicity, cell-based; details: read-out: Ratio IC50

Row | Compound | selectivity ratio [1] | inhibition at 20 µM (Leishmania donovani [2]) [%] | IC50 [3] [µM] | IC50 at 72 h [4] [µM] | Ratio IC50 [5] | IC50 (Leishmania donovani [6]) [µM] | Ratio IC50 [7] | selectivity ratio [8]
1 | CC(=O)OCCc1ccc(O)c(O)c1 | > 1 | 48 | 43.4 | > 50 | 1 | > 10 | – | –
2 | Oc1ccc(CCN=C=S)cc1O | 2 | – | 9.87 | 21.1 | 5 | – | – | –
3 | CCCCCCCCCCOCCc1ccc(OCc2ccccc2)c(OCc2ccccc2)c1 | > 5 | – | > 10 | > 50 | >5 | – | – | –
4 | CCCCCCCCCCCCOCCc1ccc(O)c(O)c1 | 21 | – | 0.63 | 13.2 | 75 | – | – | –
5 | CCCCCCCCCCCCSCCc1ccc(OCc2ccc(OC)cc2)c(OCc2ccc(OC)cc2)c1 | > 5 | – | > 10 | > 50 | 5 | – | – | –
6 | CCCCCCCCCCCC(=O)NCCc1ccc(O)c(O)c1 | > 5 | – | 8.74 | > 50 | 5 | – | – | –
7 | CCCCCCCCCCCC(=O)OCCc1ccc2c(c1)OCO2 | > 5 | – | > 10 | > 50 | >5 | – | – | –
8 | O=S(=O)([O-])Oc1ccc(CCO)cc1.[K+] | 2.6 | 36 | 41.6 | 106 | – | – | 0.16 | –
9 | CCCCCCCCCCCCNC(=S)NCCc1ccc(O)c(O)c1 | 4 | – | 0.77 | 2.96 | 62 | – | – | –
10 | CCCCCCCCCCOCCc1ccc(OCc2ccc(OC)cc2)c(OCc2ccc(OC)cc2)c1 | > 5 | – | > 10 | > 50 | >5 | – | – | –
11 | CCCCCCCCCCCC(=O)OCCc1ccc(O)cc1 | 4.1 | 32 | 16.2 | 67.2 | – | – | 0.52 | –
12 | CCCCCCCC(=O)OCCc1ccc(O)c(O)c1 | 11 | 45 | 9.6 | 104 | 5 | > 10 | – | 10.3
13 | CCCCCCCCCC(=O)NCCc1ccc(O)c(O)c1 | > 5 | – | > 10 | > 50 | 5 | – | – | –
14 | CC(=O)OCCc1ccc(O)cc1 | 1.4 | 28 | 79.4 | 114 | – | – | 0.13 | –
15 | CCCCCCCCCCCC(=O)OCCc1ccc(O)c(O)c1 | 101 to 106 | 56 | 0.36 | 38.1 | 132 | > 10 | – | –
16 | CCCCCCCCCCCCCC(=O)OCCc1ccc(O)c(O)c1 | > 22 | 53 | 2.29 | > 50 | 21 | > 10 | – | –
17 | CCCCCCCCCCNC(=S)NCCc1ccc(O)c(O)c1 | 33 | – | 0.74 | 24.8 | 64 | – | – | –
18 | O=C(O)[C@H]1O[C@@H](Oc2ccc(CCO)cc2)[C@H](O)[C@@H](O)[C@@H]1O | 1.8 | 36 | 61.5 | 110 | – | – | 0.17 | –
19 | CCCCCCCCCCOCCc1ccc(O)c(O)c1 | > 38 | – | 1.29 | > 50 | 37 | – | – | –
20 | CCCCCCCCCCCCSCCc1ccc(OCc2ccccc2)c(OCc2ccccc2)c1 | > 5 | – | > 10 | > 50 | 5 | – | – | –
21 | CCCCCCCCCC(=O)OCCc1ccc2c(c1)OCO2 | > 5 | – | > 10 | > 50 | >5 | – | – | –
22 | C[C@@H]1[C@H](O)[C@@H](C)/C=C/C=C/C=C/C=C/C=C/C=C/C=C/[C@H](O[C@@H]2O[C@H](C)[C@@H](O)[C@H](N)[C@@H]2O)C[C@@H]2O[C@](O)(C[C@@H](O)C[C@@H](O)[C@H](O)CC[C@@H](O)C[C@@H](O)CC(=O)O[C@H]1C)C[C@H](O)[C@H]2C(=O)O [AMPHOTERICIN B] | – | – | – | – | – | 0.1 | – | –
23 | NCCc1ccc(O)c(O)c1 [DOPAMINE] | 7 | – | > 10 | 68.9 | 5 | – | – | –
24 | CCCC(=O)OCCc1ccc(O)c(O)c1 [HYDROXYTYROSOL BUTANOATE] | 8 | 48 | 9.4 | 71.5 | 5 | > 10 | – | 7.1
25 | CCCCCCCCCC(=O)OCCc1ccc(O)c(O)c1 [HYDROXYTYROSOL DECANOATE] | 118 | 54 | 0.6 | 71.1 | 79 | 8.44 | – | 8.4
26 | CCCCCCCCCCCCCCCC(=O)OCCc1ccc(O)c(O)c1 [HYDROXYTYROSOL PALMITATE] | > 21 | 52 | 2.43 | > 50 | 20 | > 10 | – | –
27 | Cc1ccc(C(=O)Nc2ccc(S(=O)(=O)O)c3cc(S(=O)(=O)O)cc(S(=O)(=O)O)c23)cc1NC(=O)c1cccc(NC(=O)Nc2cccc(C(=O)Nc3cc(C(=O)Nc4ccc(S(=O)(=O)O)c5cc(S(=O)(=O)O)cc(S(=O)(=O)O)c45)ccc3C)c2)c1 [SURAMIN] | – | – | 0.038 | – | – | – | – | –
